ChEMBL document CHEMBL1136798, “Synthesis and pharmacological characterization of a series of geometrically constrained 5-HT(2A/2C) receptor ligands” (J Med Chem, 2003)
The source made the active and inactive calls.

Columns and labels:
Rattus norvegicus [1] = species on record: Rattus norvegicus; experiment: Maximum 5-HT stimulation was determined […]; format: functional
Method in brief: (§1)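 Rat 5-HT2A-expressing cells at 70% confluency were labelled for 18-20 h with 1.0 µCi/mL [3H]-myo-inositol. They were pretreated for 15 min with 10 µM pargyline/10 mM LiCl, then exposed to drug for 30 min at 37 °C. Formic acid stopped the reaction. [3H]inositol phosphates were separated on Dowex-1 columns. Efficacy is expressed relative to serotonin.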

[2] = molecular target: T1, 5-hydroxytryptamine receptor 2A (Rattus norvegicus, UniProt P14842); experiment: (§2) Tested for its ability to activate phospholipase C by quantification of IP3 at cloned rat 5-hydroxytryptamine 2A receptor
T1 sequence (P14842 whole entry): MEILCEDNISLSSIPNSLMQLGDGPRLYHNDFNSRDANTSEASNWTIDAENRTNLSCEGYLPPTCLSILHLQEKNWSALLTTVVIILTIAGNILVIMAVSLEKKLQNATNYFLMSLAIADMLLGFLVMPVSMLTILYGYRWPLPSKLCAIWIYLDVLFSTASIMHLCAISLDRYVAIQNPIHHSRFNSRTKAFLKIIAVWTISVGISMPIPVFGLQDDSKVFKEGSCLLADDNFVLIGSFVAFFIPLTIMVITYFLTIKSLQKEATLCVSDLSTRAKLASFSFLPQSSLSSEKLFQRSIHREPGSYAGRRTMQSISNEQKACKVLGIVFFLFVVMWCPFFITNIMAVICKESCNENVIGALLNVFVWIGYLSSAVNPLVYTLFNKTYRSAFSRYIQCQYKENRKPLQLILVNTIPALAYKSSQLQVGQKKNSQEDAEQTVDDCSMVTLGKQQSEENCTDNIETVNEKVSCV
Method in brief: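 They were pretreated for 15 min with 10 µM pargyline/10 mM LiCl, then exposed to drug for 30 min at 37 °C. Formic acid stopped the reaction. [3H]inositol phosphates were separated on Dowex-1 columns. Efficacy is expressed relative to serotonin.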

[3] = molecular target: T1, 5-hydroxytryptamine receptor 2A; experiment: In vitro binding to 5-hydroxytryptamine 2A receptor using [125 I]-DOI
Method in brief: (§3)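 Stably transfected cells expressing the rat 5-HT2A or rat 5-HT2C receptor were harvested as frozen pellets. Nonspecific binding was set with 10 µM cinanserin (5-HT2A) or 10 µM mianserin (5-HT2C). Bound label was collected on PEI-soaked GF/B filters and counted by scintillation.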

[4] = molecular target: T2, 5-hydroxytryptamine receptor 1A (Homo sapiens, UniProt P08908); experiment: Tested in vitro for its ability to bind to 5-hydroxytryptamine 1A receptor using [3H]8-OH-DPAT as radioligand
T2 sequence (P08908 whole entry): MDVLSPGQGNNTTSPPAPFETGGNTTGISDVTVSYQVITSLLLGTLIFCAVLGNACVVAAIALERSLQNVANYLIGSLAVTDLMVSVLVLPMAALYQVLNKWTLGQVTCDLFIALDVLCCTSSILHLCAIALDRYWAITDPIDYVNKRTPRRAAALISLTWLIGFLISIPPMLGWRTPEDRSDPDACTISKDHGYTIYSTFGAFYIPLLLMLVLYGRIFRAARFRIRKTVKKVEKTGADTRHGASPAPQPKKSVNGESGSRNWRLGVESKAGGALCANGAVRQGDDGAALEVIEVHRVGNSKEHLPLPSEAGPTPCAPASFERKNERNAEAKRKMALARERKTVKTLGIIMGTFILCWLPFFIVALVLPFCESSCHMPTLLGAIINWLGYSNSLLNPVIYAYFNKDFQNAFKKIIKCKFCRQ
Method in brief: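 Human 5-HT1A receptor stably expressed in cells, used as harvested pellets. Competition used 2.0 nM [3H]-8-OH-DPAT in Tris/EDTA/MgCl2 buffer at pH 7.4, for 60 min at 25 °C. Nonspecific binding was defined with 10 µM 5-HT. Bound label was collected by filtration and counted by scintillation.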

[5] = molecular target: T3, 5-hydroxytryptamine receptor 2C (Rattus norvegicus, UniProt P08909); experiment: In vitro binding to 5-hydroxytryptamine 2C receptor using [125 I]-DOI; method in brief: as §3
T3 sequence (P08909 whole entry): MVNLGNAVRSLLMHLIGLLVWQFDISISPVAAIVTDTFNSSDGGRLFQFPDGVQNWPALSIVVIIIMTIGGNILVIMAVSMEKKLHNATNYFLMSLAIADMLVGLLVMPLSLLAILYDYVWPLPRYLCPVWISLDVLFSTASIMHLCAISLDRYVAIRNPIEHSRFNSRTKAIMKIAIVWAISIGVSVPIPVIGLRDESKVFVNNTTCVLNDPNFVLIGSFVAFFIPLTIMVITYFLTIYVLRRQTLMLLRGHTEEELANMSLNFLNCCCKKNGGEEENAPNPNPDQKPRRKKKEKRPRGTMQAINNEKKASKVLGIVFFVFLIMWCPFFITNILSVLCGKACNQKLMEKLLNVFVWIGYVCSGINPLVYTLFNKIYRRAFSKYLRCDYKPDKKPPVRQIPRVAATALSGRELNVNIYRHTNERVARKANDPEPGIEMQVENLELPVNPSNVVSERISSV

[6] = molecular target: T1, 5-hydroxytryptamine receptor 2A; experiment: as §2; method in brief: as §1; remark: listed apart in the source
[7] = molecular target: T1, 5-hydroxytryptamine receptor 2A; experiment: Tested in vitro for its ability to bind to 5-hydroxytryptamine 2A receptor using [125 I]-DOI as radioligand
Method in brief: as §3, with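 “pellets. Competition used 0.20 nM [125I]-DOI in 50 mM Tris, 0.1 mM EDTA, 10 mM MgCl2, pH 7.4, for 60 min at 25 °C.” for “pellets.”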

[8] = molecular target: T1, 5-hydroxytryptamine receptor 2A; experiment: Tested for its ability to activate phospholipase c by quantification of IP3 at cloned rat 5-hydroxytryptamine 2A receptor; method in brief: as §1
Rattus norvegicus [9] = species on record: Rattus norvegicus; experiment: Compound was tested for effective dose in DOI trained rats; format: functional
Rattus norvegicus [10] = species on record: Rattus norvegicus; experiment: Compound was tested for effective dose in LSD trained rats; format: functional
Rattus norvegicus [11] = species on record: Rattus norvegicus; experiment: Maximum 5-HT stimulation was determined at 10 uM […]; format: functional
Rattus norvegicus [12] = experiment: Compound was tested for effective dose in LSD trained rats; Partial substitution at 1-6 uM/Kg (0.36-[…]); format: functional, organism-based
Rattus norvegicus [13] = experiment: Compound was tested for effective dose in DOI trained rats; Partial substitution at 1-6 uM/Kg (0.36-[…]); format: functional, organism-based

## CN(C)CCc1c[nH]c2cccc(O)c12 [PSILOCIN]
Rattus norvegicus [1]
  Max: 46%
[2]
  EC50: 2300 nM
[3]
  Ki: 25 nM

## COc1cc(Br)c2c3c1[C@H](CN)CC[C@H]3CO2
[4]
  Ki: 550 nM
[5]
  Ki: 4.9 nM
Rattus norvegicus [1]
  Max: 37%
[6]
  EC50: 340 nM
[7]
  Ki: 9.3 nM

## COc1cc(CCN)cc(OC)c1OC [MESCALINE]
[8]
  EC50: 2600 nM
Rattus norvegicus [1]
  Max: 92%

## CCN(CC)C(=O)[C@@H]1C=C2c3cccc4[nH]cc(c34)C[C@H]2N(C)C1 [LYSERGIDE]
Rattus norvegicus [1]
  Max: 22%

## COc1cc(Br)c2c3c1C[C@H](N)C[C@@H]3CO2 (relative stereo)
[4]
  Ki: 960 nM
[5]
  Ki: 4 nM
Rattus norvegicus [1]
  Max: 63%
[2]
  EC50: 2090 nM
[3]
  Ki: 16 nM

## COc1cc(CC(C)N)c(OC)cc1Br (configuration not stated) [BROLAMFETAMINE]
Rattus norvegicus [9]
  ED50: 0.091 µmol/kg
Rattus norvegicus [1]
  Max: 79%
Rattus norvegicus [10]
  ED50: 1.06 µmol/kg

## COc1cc(Br)c2c3c1[C@H](CN)CC[C@@H]3CO2
[4]
  Ki: 520 nM
[5]
  Ki: 2.8 nM
Rattus norvegicus [1]
  Max: 49%
[2]
  EC50: 1100 nM
[3]
  Ki: 8.7 nM

## COc1ccc2occ3c2c1[C@H](CN)CC3
[4]
  Ki: 860 nM
[5]
  Ki: 11 nM
Rattus norvegicus [11]
  Max: 10%
[2]
  EC50: > 10000 nM
[3]
  Ki: 200 nM

## COc1ccc2c3c1[C@H](CN)CC[C@H]3CO2
[4]
  Ki: 1000 nM
[5]
  Ki: 34 nM
[3]
  Ki: 310 nM

## COc1ccc2c3c1[C@H](CN)CC[C@@H]3CO2
[4]
  Ki: 3000 nM
[5]
  Ki: 59 nM
[3]
  Ki: 700 nM

## COc1cc(Br)c2occ3c2c1[C@H](CN)CC3
[4]
  Ki: 105 nM
[5]
  Ki: 1.1 nM
Rattus norvegicus [1]
  Max: 33%
Rattus norvegicus [12]
  PS: Partially active
[2]
  EC50: 120 nM
Rattus norvegicus [13]
  PS: Partially active
[3]
  Ki: 2.6 nM
